Source: PubChem
Fam108B inh: mouse Fam108B serine hydrolase inhibitors, primary screen, counter-screen for RBBP9 inhibitor project, biochemical, fluorescence polarization. recombinant Fam108B, FP-Rh probe fluorescence polarization. AID 1947, 2009. hit rate 0.33% among 300,000. inhibition, % at 9.51 µM;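 active means inhibition above the screen mean inhibition plus 3 SD, computed separately per campaign, cut at about 18% in these data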;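 further: inhibitors lower polarization as less probe binds the enzyme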
LYPLA2 inh: LYPLA2 inhibitors, primary screen, counter-screen for PME1 inhibitor project, biochemical, fluorescence polarization, FP-Rh probe ABPP | recombinant LYPLA2 | AID 2177, 2009 | hit rate 0.38% among 320,000 | inhibition, % at 5.9 µM | Acyl-protein thioesterase 2 (Homo sapiens), O95372;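 active means inhibition above the screen-wide mean plus 3 SD, limit set per campaign, cut at about 26% in these data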
LYPLA1 counter: LYPLA1 inhibitors, primary screen, counter-screen for PME1 inhibitor project, biochemical, fluorescence polarization, FP-Rh probe ABPP. Acyl-protein thioesterase 1 (Homo sapiens), O75608. recombinant LYPLA1. inhibition, % at 5.9 µM. hit rate 0.16% among 320,000. AID 2174, 2009;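 active means inhibition above the mean of all tested compounds plus 3 SD, set per campaign, cut at about 14% in these data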;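 further: inhibitors block serine hydrolase probe labeling of LYPLA1 so polarization falls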
proCasp7 act: procaspase-7 activators, primary screen, counter-screen for procaspase-3 activator project, biochemical, absorbance, HTS, human; Caspase-7 (Homo sapiens), P55210; hit rate 0.093% among 330,000; activation, % at 8.5 µM; recombinant procaspase-7, Ac-DEVD-pNA absorbance 405 nm; D23A/D198A/D206A triple mutant, cannot self-cleave; scale: DMSO 0, 5 µM enzyme 100; AID 463210, 2010;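 active means percent activation above the screen-wide mean plus 3 SD, cut at about 25% in these data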
Target sequence (P55210 whole entry D23A/D198A/D206A): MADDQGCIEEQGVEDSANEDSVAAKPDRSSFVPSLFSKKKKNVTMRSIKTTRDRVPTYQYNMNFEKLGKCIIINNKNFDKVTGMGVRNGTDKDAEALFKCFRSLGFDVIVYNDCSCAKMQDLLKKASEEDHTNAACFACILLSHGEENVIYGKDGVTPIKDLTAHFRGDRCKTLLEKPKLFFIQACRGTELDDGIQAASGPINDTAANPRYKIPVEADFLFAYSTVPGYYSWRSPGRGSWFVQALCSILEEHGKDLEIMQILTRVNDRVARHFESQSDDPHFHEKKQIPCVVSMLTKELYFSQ
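Assay system: Uncleavable procaspase-7 mutant enzyme | Input: 2 µM procaspase-7 mutant as dispensed | Timing: 1 h compound preincubation, 2 h substrate cleavage, 25 °C | Repeats: One well per compound | Control set: DMSO wells as 0%, DMSO with 5 µM added PC-7 as 100% | Technique: Epi-absorbance of released pNA at 405 nm, two timepoints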
PME-1 inh: PME-1 inhibitors via competitive probe labeling, primary screen, biochemical, fluorescence polarization, FP-Rh probe, HTS | recombinant PME-1 | hit rate 0.53% among 320,000 | inhibition, % at 5.9 µM | Protein phosphatase methylesterase 1 (Homo sapiens), Q9Y570;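 active means inhibition above the campaign mean of all compounds plus 3 SD, cut at about 26% in these data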;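 further: competitive labeling of PME-1 active site by serine hydrolase directed probe; inhibitors block probe labeling so polarization falls and inhibition rises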
Target sequence (Q9Y570 whole entry, looked up): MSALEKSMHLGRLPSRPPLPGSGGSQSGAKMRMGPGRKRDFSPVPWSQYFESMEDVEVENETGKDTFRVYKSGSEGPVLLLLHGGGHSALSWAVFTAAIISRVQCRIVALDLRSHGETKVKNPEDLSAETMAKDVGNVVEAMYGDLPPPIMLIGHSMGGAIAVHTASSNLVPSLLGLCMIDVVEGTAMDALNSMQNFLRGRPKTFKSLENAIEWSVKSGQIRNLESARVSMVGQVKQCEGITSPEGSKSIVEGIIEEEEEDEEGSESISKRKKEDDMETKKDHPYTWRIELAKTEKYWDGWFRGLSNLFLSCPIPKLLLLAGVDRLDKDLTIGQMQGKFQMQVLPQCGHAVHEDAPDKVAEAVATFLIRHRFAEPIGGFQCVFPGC
procasp3 activ: activators of human procaspase-3 D3A mutant, primary screen, biochemical, absorbance, PC-3 D3A mutant, single concentration. Caspase-3 (Homo sapiens), P42574. recombinant procaspase-3 D3A, Ac-DEVD-pNA absorbance 405 nm. activation, % at 8.5 µM. hit rate 0.11% among 330,000;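 active means activation above the mean of all tested compounds plus 3 SD, cut at about 21% in these data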
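Evaluation: percent activation relative to control range; Material: Procaspase-3 D3A mutant, all three cleavage aspartates alanine; Compound: single dose, 8.5 µM nominal compound, 0.8% DMSO; Replication: one well per compound; Signal: absorbance at 405 nm, 0 and 120 min; Schedule: 1 h preincubation plus 2 h reaction at 25 °C.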
LYPLA2 conf: LYPLA2 inhibitors, retest, confirmation, counter-screen for PME1 inhibitor project, biochemical, fluorescence polarization, FP-Rh probe ABPP. shares compounds with LYPLA2 inh. recombinant LYPLA2. inhibition, % at 5.9 µM. hit rate 72% among 1,100. AID 2232, 2010;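 active means mean inhibition across replicates above the hit cutoff set in the primary screen, cut at about 26% in these data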;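 further: blocked labeling of the enzyme by serine hydrolase FP-Rh probe lowers polarization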
LYPLA2 gel ABPP: LYPLA2 inhibitors in proteome, late-stage follow-up, gel-based competitive ABPP, fluorescence, assay provider. shares compounds with LYPLA2 inh. AID 652029, 2013. rhLYPLA2 in mouse brain proteome, gel ABPP FP-Rh. hit rate 30% among 150. inhibition, % at 20 µM;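 active means inhibition of LYPLA2 enzyme probe labeling above about 50%, limit read from the data; inactive means inhibition below that limit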;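 further: loss of FP-Rh probe labeling of the LYPLA2 gel band measured as band density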
Of the large screens only hits and unclear results are named; the others gave an inactive call (follow-up assays come after a bar, where shown). Most compounds without a hit are left out; they make up all but 1% or so of the library.

O=C(COC(=O)c1cnccn1)c1ccc(C2CCCCC2)cc1	LYPLA2 inh 31 | LYPLA2 conf 30
CSCCC(=O)N1CCCC(N2CCN(c3cccc(C(F)(F)F)c3)CC2)C1 (stereo not given)	LYPLA2 inh 53.3 | LYPLA2 conf 58.8 | LYPLA2 gel ABPP inactive
COc1ccc(-c2csc3nc(C(C)(C)C)oc(=O)c23)cc1OC	none
CN(CC(=O)Nc1ccccc1Cl)C(=O)COC(=O)C1=COCCO1	none
Cc1nn(C)cc1C(=O)Nc1ccc2c(c1)OCCO2	none
COc1ccc(OC)c(Nc2nc(N)c([N+](=O)[O-])c(N3CCOCC3)n2)c1	none
CCCNC(=O)c1ccc(N2CCC3(CC2)CC(c2ccccc2)=NO3)c([N+](=O)[O-])c1	LYPLA2 inh 28 | LYPLA2 conf inactive
O=C(CCCC(=O)N1CCN(c2ccc([N+](=O)[O-])cc2)CC1)c1ccccc1	LYPLA2 inh 34 | LYPLA2 conf 33
COc1ccc(C(=O)COc2ncnc3cc(Cl)ccc23)cc1	LYPLA2 inh 27 | LYPLA2 conf 31
O=C(CCC(=O)N1CCN(c2ccc(C(F)(F)F)cn2)CC1)c1cccs1	LYPLA2 inh 32 (no result: Fam108B inh) | LYPLA2 conf inactive
Cc1ccc(N=C2NC(=O)CC(C(=O)Nc3ccc4c(c3)OCO4)S2)cc1 (stereo not given)	LYPLA2 inh 28 | LYPLA2 conf inactive
Nc1[nH]n(-c2ccccc2)c(=O)c1N=Nc1ccccc1	none
O=[N+]([O-])c1ccc(N2CCN(c3ccccc3)CC2)cc1	none
COc1ccc(-c2oc3c(OC)c(OC)c(OC)c(O)c3c(=O)c2OC)cc1OC	none
Cc1cc(C)n(CC(=O)N2CCCC(N3CCN(c4cccc(C(F)(F)F)c4)CC3)C2)n1 (stereo not given)	none
COc1ccc(OC)c(-c2cc(C(=O)Nc3c(C)nn(Cc4ccccc4)c3C)no2)c1	LYPLA2 inh 61 | LYPLA2 conf 66 | LYPLA2 gel ABPP 64
Cc1ccc(C(=O)NC2CC(C)(C)NC(C)(C)C2)cc1S(=O)(=O)N1CCCCC1	none
COc1ccc(C(=O)COc2nc(C)cc(C)c2C#N)cc1	none
CCC1(C)Cc2c(sc3nnn(CC(=O)Nc4ccccc4)c(=O)c23)CO1 (stereo not given)	LYPLA2 inh 39 | LYPLA2 conf 38
Cc1ccccc1SCC(=O)N1CCN(c2ccc(C(F)(F)F)cn2)CC1	LYPLA2 inh 28 | LYPLA2 conf 36
Cn1c(=O)c2c(ncn2CC(=O)N2CCN(c3ccc([N+](=O)[O-])cc3)CC2)n(C)c1=O	LYPLA2 inh 40 | LYPLA2 conf 43
O=c1cc(Cl)c(-c2ccccc2)nn1Cc1ccc(Cl)cc1	LYPLA2 inh 26 | LYPLA2 conf 35
Cc1noc(C)c1CSCC(=O)N1CCN(c2ccc([N+](=O)[O-])cc2)CC1	LYPLA2 inh 28 | LYPLA2 conf inactive
Cc1ccc(OCC(=O)OCC(=O)c2ccccc2)cc1C	LYPLA2 inh 29 | LYPLA2 conf inactive
COc1ccc(-c2cc(C3CCN(c4ccc(C(C)=O)cc4[N+](=O)[O-])CC3)[nH]n2)cc1	LYPLA2 inh 37.1 | LYPLA2 conf 41.9
C(=N\Nc1nc2ccccc2[nH]1)/c1ccccc1	none
COc1ccccc1C(=O)C1CCCN(C(=O)c2ccc3c(c2)OCCO3)C1 (stereo not given)	LYPLA2 inh 43 | LYPLA2 conf inactive
NC(=O)C1(N2CCCCC2)CCN(C(=O)CSc2nc3ccccc3s2)CC1	LYPLA2 inh 32 | LYPLA2 conf 31
CCOC(=O)C1=C(C)NC(C)=C(C(=O)OCC)C1C(=O)OCC(=O)NC1CCCCC1	none (no result: Fam108B inh, LYPLA2 inh, LYPLA1 counter, PME-1 inh)
COc1ccc(-c2ccc(=O)n(Cc3ccc([N+](=O)[O-])cc3)n2)cc1	LYPLA2 inh 28.9 | LYPLA2 conf 29.5
Cc1cc(C(=O)NC(C)c2ccccc2)c2cc(F)ccc2n1 (stereo not given)	LYPLA2 inh 28 | LYPLA2 conf inactive
Cc1ccc(N2C(=O)c3ccccc3NC2(C(=O)O)c2ccccc2)cc1Cl (stereo not given)	none
COc1ccc(COC(=O)CNC(=O)C2CCCCC2)cc1F	none (no result: Fam108B inh, LYPLA2 inh, LYPLA1 counter, PME-1 inh)
O=[N+]([O-])c1ccc(Sc2ccc(Cl)c(Cl)c2)nc1	LYPLA2 inh 39.5 | LYPLA2 conf 31.0
Clc1ccc(C2=NN(c3ccccc3)C(c3ccco3)C2)cc1 (stereo not given)	none
CCC(NC(=O)Cc1c(C)c2cc3c(cc2oc1=O)OC(C)(C)CC3)C(=O)O (stereo not given)	none
Cc1nn(Cc2ccccc2)c(C)c1NC(=O)c1cc(-c2ccco2)on1	none
Cc1cc(C)cc(NC(=O)CN2C(=O)COc3ccc(S(=O)(=O)N4CCCC4)cc32)c1	LYPLA2 inh 37 | LYPLA2 conf 33
CCOC(=O)c1sc2nc(-c3cccnc3)ccc2c1N	none
CCc1cc(C(=O)N2CCCC(N3CCN(c4cccc(C(F)(F)F)c4)CC3)C2)n(C)n1 (stereo not given)	LYPLA2 inh 81.3 | LYPLA2 conf 74.2 | LYPLA2 gel ABPP inactive
COCCNC(=O)Cn1cnc2c(cnn2-c2ccc(C)cc2)c1=O	none
Cn1c(/C=C/c2ccc(Cl)cc2)c([N+](=O)[O-])c(=O)n(C)c1=O	none
Cc1ccc(NC(=O)C2CCN(C(=O)c3ccc(F)cc3)CC2)nc1	none
Cc1cccc(C(=O)Nc2cccc3c2CCCC3)c1	none
